Data from ChEMBL document CHEMBL3228016, “Antiallergy agents. 1. 1,6-Dihydro-6-oxo-2-phenylpyrimidine-5-carboxylic acids and esters” (1979).

How the values were obtained:
Type in all cases: functional
Settings in all cases: read-out: ID50 (the source's name)
Rattus norvegicus [1] = assay: Antiallergic activity in po dosed Sprague-Dawley rat passive cutaneous analphylaxis model assessed as inhibition of allergic response administered 10 mins prior to antigen challenge
How it was run: (§1)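 Modified Ovary rat passive cutaneous anaphylaxis screen in male Sprague-Dawley rats, with 24 h between sensitization and antigen challenge. Acidic compounds were dissolved in aqueous NaHCO3 where possible; others were suspended in aqueous sodium citrate with Tween 40/sodium carboxymethylcellulose. Dosing was iv 1 min or po 10 min before challenge. ID50 is the dose giving 50% inhibition of the response; significance was p ≤ 0.05 by Student's t test.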

Rattus norvegicus [2] = assay: Antiallergic activity in iv dosed Sprague-Dawley rat passive cutaneous analphylaxis model assessed as inhibition of allergic response administered 1 min prior to antigen challenge; how it was run: as §1
Rattus norvegicus [3] = assay: Antiallergic activity in po dosed Sprague-Dawley rat passive cutaneous analphylaxis model assessed as inhibition of allergic response administered 30 mins prior to antigen challenge
How it was run: (§2)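 Male Sprague-Dawley rat passive cutaneous anaphylaxis (modified Ovary method), with a 24 h sensitization-to-challenge interval. The agent was dissolved in saline and given iv at the time of antigen challenge or po 30 min before challenge. The dose inhibiting the response by 50% was determined; significance was p ≤ 0.05 by Student's t test.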

Rattus norvegicus [4] = assay: Antiallergic activity in iv dosed Sprague-Dawley rat passive cutaneous analphylaxis model assessed as inhibition of allergic response administered at the time of antigen challenge; how it was run: as §2

| Structure (SMILES) | ED50 (Rattus norvegicus [1]) [mg/kg] | further results |
| --- | --- | --- |
| CCOC(=O)c1cnc(-c2ccccc2)nc1O | > 20 |  |
| CCOC(=O)c1cnc(-c2cccc(OC)c2)nc1O | 10 |  |
| CCOC(=O)c1cnc(-c2ccccc2OCC(C)C)[nH]c1=O | 3 |  |
| O=C(O)c1cnc(-c2ccccc2)[nH]c1=O | 50 |  |
| O=C(O)c1cnc(-c2ccccc2F)[nH]c1=O | 5 |  |
| O=C(O)c1cnc(-c2ccccc2Cl)[nH]c1=O | 5 |  |
| O=C(O)c1cnc(-c2ccccc2[N+](=O)[O-])[nH]c1=O | > 50 |  |
| Nc1ccccc1-c1ncc(C(=O)O)c(=O)[nH]1 | 50 |  |
| O=C(O)c1cnc(-c2ccccc2O)[nH]c1=O | > 5 |  |
| COc1ccccc1-c1ncc(C(=O)O)c(=O)[nH]1 | 10 |  |
| CCOc1ccccc1-c1ncc(C(=O)O)c(=O)[nH]1 | 0.5 | ED50 (Rattus norvegicus [2]): 0.07 mg/kg |
| CCCOc1ccccc1-c1ncc(C(=O)O)c(=O)[nH]1 | 0.9 |  |
| CC(C)Oc1ccccc1-c1ncc(C(=O)O)c(=O)[nH]1 | 0.8 |  |
| CCCCOc1ccccc1-c1ncc(C(=O)O)c(=O)[nH]1 | 0.5 |  |
| CC(C)COc1ccccc1-c1ncc(C(=O)O)c(=O)[nH]1 | 0.5 |  |
| CCC(C)Oc1ccccc1-c1ncc(C(=O)O)c(=O)[nH]1 (configuration not stated) | 0.5 |  |
| CCCCCOc1ccccc1-c1ncc(C(=O)O)c(=O)[nH]1 | 3 |  |
| C=CCOc1ccccc1-c1ncc(C(=O)O)c(=O)[nH]1 | 0.5 |  |
| O=C(O)c1cnc(-c2ccccc2OCC2CC2)[nH]c1=O | 0.1 |  |
| O=C(O)c1cnc(-c2ccccc2OCc2ccccc2)[nH]c1=O | 5 |  |
| CSc1ccccc1-c1ncc(C(=O)O)c(=O)[nH]1 | > 20 |  |
| CCSc1ccccc1-c1ncc(C(=O)O)c(=O)[nH]1 | 25 |  |
| C[S+]([O-])c1ccccc1-c1ncc(C(=O)O)c(=O)[nH]1 (configuration not stated) | > 5 |  |

| Structure (SMILES) | ED50 (Rattus norvegicus [1]) [mg/kg] | further results |
| --- | --- | --- |
| O=C(O)c1cnc(-c2cccc(C(F)(F)F)c2)[nH]c1=O | 33 |  |
| COc1cccc(-c2ncc(C(=O)O)c(=O)[nH]2)c1 | 10 |  |
| CCOc1cccc(-c2ncc(C(=O)O)c(=O)[nH]2)c1 | 5 |  |
| O=C(O)c1cnc(-c2ccc(Cl)cc2)[nH]c1=O | 5 |  |
| O=C(O)c1cnc(-c2ccc(C(F)(F)F)cc2)[nH]c1=O | > 5 |  |
| COc1ccc(-c2ncc(C(=O)O)c(=O)[nH]2)cc1 | > 5 |  |
| C=CCc1cccc(-c2ncc(C(=O)O)c(=O)[nH]2)c1O | > 0.5 |  |
| COc1ccc(-c2ncc(C(=O)O)c(=O)[nH]2)c(OC)c1 | 5 |  |
| COc1ccc(OC)c(-c2ncc(C(=O)O)c(=O)[nH]2)c1 | 1 |  |
| CCOc1ccc(Cl)cc1-c1ncc(C(=O)O)c(=O)[nH]1 | 0.5 |  |
| CCOc1ccc(OC)cc1-c1ncc(C(=O)O)c(=O)[nH]1 | 0.2 |  |
| CCOc1ccc(C(=O)O)cc1-c1ncc(C(=O)O)c(=O)[nH]1 | 25 |  |
| CCOc1ccc([N+](=O)[O-])cc1-c1ncc(C(=O)O)c(=O)[nH]1 | 25 |  |
| CCOc1ccc(N)cc1-c1ncc(C(=O)O)c(=O)[nH]1 | 1.2 |  |
| CCOc1ccc(N(C)C)cc1-c1ncc(C(=O)O)c(=O)[nH]1 | 0.3 |  |
| CCOC(=O)C(=O)Nc1ccc(OCC)c(-c2ncc(C(=O)O)c(=O)[nH]2)c1 | 25 |  |
| CCOc1ccc(S(N)(=O)=O)cc1-c1ncc(C(=O)O)c(=O)[nH]1 | > 50 |  |
| CCOc1ccc(S(=O)(=O)N(C)C)cc1-c1ncc(C(=O)O)c(=O)[nH]1 | > 50 |  |
| CCOc1ccc(S(=O)(=O)N(CC)CC)cc1-c1ncc(C(=O)O)c(=O)[nH]1 | 40 |  |
| CCOc1ccc(S(=O)(=O)N(C)C(C)C)cc1-c1ncc(C(=O)O)c(=O)[nH]1 | > 10 |  |
| CCCOc1ccc(OC)cc1-c1ncc(C(=O)O)c(=O)[nH]1 | 0.3 |  |
| CCOC(=O)c1cnc(-c2ccccc2F)[nH]c1=O | > 10 |  |
| CCOC(=O)c1cnc(-c2ccccc2Cl)[nH]c1=O | 5 |  |

| Structure (SMILES) | ED50 (Rattus norvegicus [1]) [mg/kg] | further results |
| --- | --- | --- |
| CCOC(=O)c1cnc(-c2ccccc2O)[nH]c1=O | 5 |  |
| CCOC(=O)c1cnc(-c2ccccc2OC)[nH]c1=O | 10 |  |
| CCOC(=O)c1cnc(-c2ccccc2OCC)[nH]c1=O | 2 |  |
| CCCOc1ccccc1-c1ncc(C(=O)OCC)c(=O)[nH]1 | 5 |  |
| CCOC(=O)c1cnc(-c2ccccc2OC(C)C)[nH]c1=O | 2 |  |
| CCCCOc1ccccc1-c1ncc(C(=O)OCC)c(=O)[nH]1 | 0.5 |  |
| CCOC(=O)c1cnc(-c2ccccc2OC(C)CC)[nH]c1=O (configuration not stated) | 0.5 |  |
| CCCCCOc1ccccc1-c1ncc(C(=O)OCC)c(=O)[nH]1 | 2 |  |
| C=CCOc1ccccc1-c1ncc(C(=O)OCC)c(=O)[nH]1 | 0.5 |  |
| CCOC(=O)c1cnc(-c2ccccc2OCC2CC2)[nH]c1=O | 0.3 |  |
| CCOC(=O)c1cnc(-c2ccccc2OCc2ccccc2)[nH]c1=O | > 5 |  |
| CCOC(=O)c1cnc(-c2ccccc2SC)[nH]c1=O | > 25 |  |
| CCOC(=O)c1cnc(-c2ccccc2SCC)[nH]c1=O | > 5 |  |
| CCOC(=O)c1cnc(-c2cccc(C(F)(F)F)c2)[nH]c1=O | 50 |  |
| CCOC(=O)c1cnc(-c2cccc(OCC)c2)[nH]c1=O | 50 |  |
| CCOC(=O)c1cnc(-c2ccc(Cl)cc2)[nH]c1=O | > 30 |  |
| CCOC(=O)c1cnc(-c2ccc(C(F)(F)F)cc2)[nH]c1=O | > 5 |  |
| CCOC(=O)c1cnc(-c2ccc(OC)cc2)[nH]c1=O | 30 |  |
| CCOC(=O)c1cnc(-c2ccc(OC)cc2OC)[nH]c1=O | 5 |  |
| CCOC(=O)c1cnc(-c2cc(OC)ccc2OC)[nH]c1=O | 5 |  |
| CCOC(=O)c1cnc(-c2cc(Cl)ccc2OCC)[nH]c1=O | 0.5 |  |
| CCOC(=O)c1cnc(-c2cc(OC)ccc2OCC)[nH]c1=O | 0.3 |  |
| CCOC(=O)c1ccc(OCC)c(-c2ncc(C(=O)OCC)c(=O)[nH]2)c1 | 1 |  |

| Structure (SMILES) | ED50 (Rattus norvegicus [1]) [mg/kg] | further results |
| --- | --- | --- |
| CCOC(=O)c1cnc(-c2cc([N+](=O)[O-])ccc2OCC)[nH]c1=O | 5 |  |
| CCOC(=O)c1cnc(-c2cc(N)ccc2OCC)[nH]c1=O | 0.5 |  |
| CCOC(=O)C(=O)Nc1ccc(OCC)c(-c2ncc(C(=O)OCC)c(=O)[nH]2)c1 | 5 |  |
| CCOC(=O)c1cnc(-c2cc(S(N)(=O)=O)ccc2OCC)[nH]c1=O | 50 |  |
| CCOC(=O)c1cnc(-c2cc(S(=O)(=O)N(C)C)ccc2OCC)[nH]c1=O | 50 |  |
| CCOC(=O)c1cnc(-c2cc(S(=O)(=O)N(CC)CC)ccc2OCC)[nH]c1=O | 10 |  |
| CCOC(=O)c1cnc(-c2cc(S(=O)(=O)N(C)C(C)C)ccc2OCC)[nH]c1=O | > 10 |  |
| CCCOc1ccc(OC)cc1-c1ncc(C(=O)OCC)c(=O)[nH]1 | 0.7 |  |
| CCOC(=O)c1cnc(-c2cc([N+](=O)[O-])cc([N+](=O)[O-])c2OCC)[nH]c1=O | > 50 |  |
| Cn1c(-c2ccccc2)ncc(C(=O)O)c1=O | 50 |  |
| CCOC(=O)c1cnc(-c2ccccc2)n(C)c1=O | > 5 |  |
| CCOc1ccccc1-c1ncc(C(=O)O)c(=O)n1C | > 50 |  |
| CCOC(=O)c1cnc(-c2ccccc2OCC)n(C)c1=O | > 40 |  |
| CCOc1ccccc1-c1nc(=O)c(C(=O)O)cn1C | > 40 |  |
| CCOC(=O)c1cn(C)c(-c2ccccc2OCC)nc1=O |  | ED50 (Rattus norvegicus [2]): > 1 mg/kg |
| COc1nc(-c2ccccc2)ncc1C(=O)O | > 10 |  |
| CCOC(=O)c1cnc(-c2ccccc2)nc1OC | > 5 |  |
| CCOc1ccccc1-c1ncc(C(=O)O)c(OC)n1 | > 5 |  |
| CC1Cc2cccc(-c3ncc(C(=O)O)c(=O)[nH]3)c2O1 (racemic) | 5 |  |
| CCOC(=O)c1cnc(-c2cccc3c2OC(C)C3)[nH]c1=O (racemic) | 5 |  |
| O=C([O-])c1cc(=O)c2c(OCC(O)COc3cccc4oc(C(=O)[O-])cc(=O)c34)cccc2o1.[Na+].[Na+] [CROMOLYN SODIUM] |  | ED50 (Rattus norvegicus [3]): ≥ 30 mg/kg; ED50 (Rattus norvegicus [4]): 0.3 mg/kg |
